Measured values published in ChEMBL document CHEMBL1123384, “Studies of the antitumor activity of (2-alkoxyalkyl)- and (2-alkoxyalkenyl)phosphocholines” (J Med Chem, 1986).
In brackets after ≈: the same amount, converted by molar mass. Activity calls are given as the source filed them. The rule behind the calls is not given here.

Key:
CCRF-CEM = test: In vitro inhibition of CCRF-CEM cell proliferation; assay type: functional, cell-based; settings: Homo sapiens
Outline: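 Human leukaemia CCRF-CEM cells were grown in RPMI 1640 with 10% dialysed FBS, 16 mM HEPES and 8 mM MOPS, at 4.8 × 10^4 cells per well, in duplicate with several concentrations. Compounds came from a 4 mg/mL Me2SO (or ethanol) stock. After 72 h of continuous exposure (5% CO2), cells were counted on a Coulter counter. IC50 was read from dose–response curves against untreated controls.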

Mus musculus [1] = species on record: Mus musculus; test: Compound was evaluated for the induction of cytotoxic macrophages at concentration of 1 ug/mL; assay type: functional
Outline: (§1)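 Peptone-elicited peritoneal macrophages were taken from C3Heb/FeJ mice (6–8 weeks) 3 days after ip peptone broth. About 4 × 10^5 cells per well were made adherent (90 min) and washed. Compound (3 mg/mL Me2SO stock, diluted in RPMI-1640 + 20% FCS) was added with 4 × 10^4 P815 mastocytoma cells, about 10:1 macrophage:target, at 37 °C, 5% CO2. After 48 h, nonadherent cells were counted by trypan blue. % cytotoxicity = (A−B)/A × 100, corrected for direct drug toxicity on targets. Mean of three experiments.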

X5563 [2] = test: Compound was tested in vivo for inhibition of tumor growth of X5,563 myeloma at dose of 17 mg/kg; Number of toxic deaths over total number of mice per group (T/C), 1/10; assay type: functional; settings: Mus musculus
Mus musculus [3] = species on record: Mus musculus; test: Compound was evaluated for the induction of cytotoxic macrophages at concentration of 0.1 ug/mL; assay type: functional; outline: as §1
Mus musculus [4] = species on record: Mus musculus; test: Compound was evaluated for the induction of cytotoxic macrophages at concentration of 0.01 ug/mL; assay type: functional; outline: as §1
X5563 [5] = test: Compound was tested in vivo for inhibition of tumor growth of X5,563 myeloma at dose of 25 mg/kg; Number of toxic deaths over total number of mice per group (T/C), 0/10; assay type: functional; settings: Mus musculus
X5563 [6] = test: Compound was tested in vivo for inhibition of tumor growth of X5,563 myeloma at dose of 35 mg/kg; Number of toxic deaths over total number of mice per group (T/C), 2/9; assay type: functional; settings: Mus musculus
B16 = test: Compound was evaluated for the antitumor activity against B-16 melanoma; Inactive; assay type: functional, cell-based; settings: Mus musculus
[7] = Compound was evaluated for the antitumor activity against X5563 plasma cell myeloma for po administration and daily x 10 schedule; Number of toxic deaths over total number of mice per group (T/C), 0/10 at dose of 50 mg/kg; assay type: functional; settings: Mus musculus
C3H = test: Compound was evaluated for the antitumor activity against C3H mammary carcinoma for ip administration and daily x 10 schedule; Number of toxic deaths over total number of mice per group (T/C), 1/10 at dose of 25 mg/kg; assay type: functional; settings: Mus musculus, route intraperitoneal
C-6 colon (Mus musculus) = test: Compound was evaluated for the antitumor activity against C-6 colon for ip administration and days 4,8,12; Number of toxic deaths over total number of mice per group (T/C), 1/10 at dose of 50 mg/kg
X5563 [8] = test: Compound was tested in vivo for inhibition of tumor growth of X5,563 myeloma at dose of 17 mg/kg; Number of toxic deaths over total number of mice per group (T/C), 0/10; assay type: functional; settings: Mus musculus
X5563 [9] = test: Compound was tested in vivo for inhibition of tumor growth of X5,563 myeloma at dose of 25 mg/kg; Number of toxic deaths over total number of mice per group (T/C), 1/10; assay type: functional; settings: Mus musculus
AC755 = test: Compound was evaluated for the antitumor activity against AC755 breast carcinoma for ip administration and daily x 10 schedule; Number of toxic deaths over total number of mice per group (T/C), 1/7 at dose of 25 mg/kg; assay type: functional; settings: Mus musculus, route intraperitoneal
C6 = test: Compound was evaluated for the antitumor activity against C-6 colon for ip administration and daily x 10; 5-day delay schedule; Number of toxic deaths over total number of mice per group (T/C), 1/10 at dose of 17 mg/kg; assay type: functional; settings: Mus musculus, 120 h, route intraperitoneal
P388 = test: Compound was evaluated for the antitumor activity against P-388 leukemia; Inactive; assay type: functional, cell-based; settings: Mus musculus
Outline: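 P-388 leukaemia: DBA/2 mice were inoculated ip with 1 × 10^6 cells. Compounds were suspended in 2.5% Emulphor in 0.9% saline and given as indicated. Mean life span of treated groups was compared with controls.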

6C3HED = test: Compound was evaluated for the antitumor activity against 6C3HED lymphosarcoma for ip administration and daily x 8 schedule; Number of toxic deaths over total number of mice per group (T/C), 0/10 at dose of 35 mg/kg; assay type: functional; settings: Mus musculus, route intraperitoneal
M-5 = test: Compound was evaluated for the antitumor activity against M-5 ovarian carcinoma for ip administration and daily x 10; % day delay schedule.; assay type: functional, Mus musculus
[10] = Compound was evaluated for the antitumor activity against X5563 plasma cell myeloma for ip administration and days x10; Number of toxic deaths over total number of mice per group (T/C), 0/10 at dose of 25 mg/kg; assay type: functional; settings: Mus musculus, route intraperitoneal
[11] = Compound was evaluated for the antitumor activity against X5563 plasma cell myeloma for iv administration and days 4,8,12; Number of toxic deaths over total number of mice per group (T/C), 1/10 at dose of 50 mg/kg; assay type: functional; settings: Mus musculus
X5563 [12] = test: Compound was tested in vivo for inhibition of tumor growth of X5,563 myeloma at dose of 35 mg/kg; Number of toxic deaths over total number of mice per group (T/C), 4/10; assay type: functional; settings: Mus musculus
X5563 [13] = test: Compound was tested in vivo for inhibition of tumor growth of X5,563 myeloma at dose of 5 mg/kg; Number of toxic deaths over total number of mice per group (T/C), 4/10; assay type: functional; settings: Mus musculus
X5563 [14] = test: Compound was tested in vivo for inhibition of tumor growth of X5,563 myeloma at dose of 70 mg/kg; Number of toxic deaths over total number of mice per group (T/C), 2/10; assay type: functional; settings: Mus musculus
X5563 [15] = test: Compound was tested in vivo for inhibition of tumor growth of X5,563 myeloma at dose of 50 mg/kg; Number of toxic deaths over total number of mice per group (T/C), 1/10; assay type: functional; settings: Mus musculus
X5563 [16] = test: Compound was tested in vivo for inhibition of tumor growth of X5,563 myeloma at dose of 70 mg/kg; Number of toxic deaths over total number of mice per group (T/C), 9/10; assay type: functional; settings: Mus musculus
X5563 [17] = test: Compound was tested in vivo for inhibition of tumor growth of X5,563 myeloma at dose of 50 mg/kg; Number of toxic deaths over total number of mice per group (T/C), 9/10; assay type: functional; settings: Mus musculus
X5563 [18] = test: Compound was tested in vivo for inhibition of tumor growth of X5,563 myeloma at dose of 25 mg/kg; Number of toxic deaths over total number of mice per group (T/C), 2/10; assay type: functional; settings: Mus musculus
[19] = Compound was tested in vivo for inhibition of tumor growth of X5,563 myeloma at dose of 35 mg/kg; Number of toxic deaths over total number of mice per group (T/C), 3/10; assay type: functional; settings: Mus musculus, X5563
X5563 [20] = test: Compound was tested in vivo for inhibition of tumor growth of X5,563 myeloma at dose of 17 mg/kg; Number of toxic deaths over total number of mice per group (T/C), 3/10; assay type: functional; settings: Mus musculus
X5563 [21] = test: Compound was tested in vivo for inhibition of tumor growth of X5,563 myeloma at dose of 35 mg/kg; Number of toxic deaths over total number of mice per group (T/C), 0/9; assay type: functional; settings: Mus musculus
X5563 [22] = test: Compound was tested in vivo for inhibition of tumor growth of X5,563 myeloma at dose of 25 mg/kg; Number of toxic deaths over total number of mice per group (T/C), 0/9; assay type: functional; settings: Mus musculus

SMILES: CCCCCCCCCCC(COP(=O)([O-])OCC[N+](C)(C)C)OCC (centres undefined)
- IC50 (CCRF-CEM): 55 µg/mL (≈ 139 µM)
- Macrophage cytotoxicity (Mus musculus [1]): 32%
- inhibition in vivo at 17 mg/kg (X5563 [2]): 41%
- Macrophage cytotoxicity (Mus musculus [3]): 2%
- Macrophage cytotoxicity (Mus musculus [4]): 1%
- inhibition in vivo at 25 mg/kg (X5563 [5]): 39%
- inhibition in vivo at 35 mg/kg (X5563 [6]): 45%

SMILES: CCCCCCCCCCCCCCCCCCC(COP(=O)([O-])OCC[N+](C)(C)C)OCC (centres undefined)
- IC50 (CCRF-CEM): 0.8 µg/mL (≈ 1.58 µM)
- inhibition (B16): inactive
- inhibition in vivo at 50 mg/kg [7]: 56%
- inhibition in vivo at 25 mg/kg (C3H): 37%
- inhibition in vivo at 50 mg/kg (C-6 colon (Mus musculus)): 31%
- Macrophage cytotoxicity (Mus musculus [1]): 29%
- inhibition in vivo at 17 mg/kg (X5563 [8]): 65%
- Macrophage cytotoxicity (Mus musculus [3]): 37%
- inhibition in vivo at 25 mg/kg (X5563 [9]): 80%
- Macrophage cytotoxicity (Mus musculus [4]): 1%
- inhibition in vivo at 25 mg/kg (AC755): 42%
- inhibition in vivo at 17 mg/kg (C6): 56%
- inhibition (P388): inactive
- inhibition in vivo at 35 mg/kg (6C3HED): 85%
- Inhibition (M-5): 22%
- inhibition in vivo at 25 mg/kg [10]: 77%
- inhibition in vivo at 50 mg/kg [11]: 43%
- inhibition in vivo at 35 mg/kg (X5563 [12]): 95%

SMILES: CCCCCCCCCCCCCCCCOC[C@H](COP(=O)([O-])OCC[N+](C)(C)C)OCC
- IC50 (CCRF-CEM): 2.9 µg/mL (≈ 5.69 µM)
- Macrophage cytotoxicity (Mus musculus [1]): 31%
- Macrophage cytotoxicity (Mus musculus [3]): 5%
- Macrophage cytotoxicity (Mus musculus [4]): 4%
- inhibition in vivo at 5 mg/kg (X5563 [13]): 18%

SMILES: CCCCC/C=C\C/C=C\CCCCCCCC(COP(=O)([O-])OCC[N+](C)(C)C)OCC (centres undefined)
- IC50 (CCRF-CEM): 6 µg/mL (≈ 12.3 µM)
- inhibition in vivo at 70 mg/kg (X5563 [14]): 31%

SMILES: CCCCCCCCCCCCCCCCCC[C@@H](O)COP(=O)([O-])OCC[N+](C)(C)C
- IC50 (CCRF-CEM): > 20 µg/mL

SMILES: CCCCCCCC/C=C\CCCCCCCC(COP(=O)([O-])OCC[N+](C)(C)C)OCC (centres undefined)
- IC50 (CCRF-CEM): 1.6 µg/mL (≈ 3.25 µM)
- inhibition in vivo at 50 mg/kg (X5563 [15]): 47%
- inhibition in vivo at 70 mg/kg (X5563 [16]): 67%

SMILES: CCCCCCCCCCCCCCCCCCC(COP(=O)([O-])OCC[N+](C)(C)C)OC (centres undefined)
- IC50 (CCRF-CEM): 1.5 µg/mL (≈ 3.04 µM)

SMILES: CCCCCCCCCCCCCCCCCC[C@H](COP(=O)([O-])OCC[N+](C)(C)C)OC(C)=O
- inhibition in vivo at 50 mg/kg (X5563 [17]): 100%
- IC50 (CCRF-CEM): 0.9 µg/mL (≈ 1.73 µM)
- Macrophage cytotoxicity (Mus musculus [1]): 23%
- inhibition in vivo at 17 mg/kg (X5563 [8]): 57%
- Macrophage cytotoxicity (Mus musculus [3]): 0%
- inhibition in vivo at 25 mg/kg (X5563 [18]): 39%
- Macrophage cytotoxicity (Mus musculus [4]): 0%
- inhibition in vivo at 35 mg/kg [19]: 68%

SMILES: CCCCCCCCCCCCCCCCCCCCCCCC(COP(=O)([O-])OCC[N+](C)(C)C)OCC (centres undefined)
- Macrophage cytotoxicity (Mus musculus [1]): 0%
- Macrophage cytotoxicity (Mus musculus [3]): 2%
- Macrophage cytotoxicity (Mus musculus [4]): 0%

SMILES: CCCCCCCCCCCCCCC(COP(=O)([O-])OCC[N+](C)(C)C)OCC (centres undefined)
- IC50 (CCRF-CEM): 5.4 µg/mL (≈ 12 µM)
- inhibition in vivo at 25 mg/kg (X5563 [18]): 17%
- inhibition in vivo at 17 mg/kg (X5563 [20]): 7%
- inhibition in vivo at 35 mg/kg (X5563 [12]): 80%

SMILES: CCCCCCC(COP(=O)([O-])OCC[N+](C)(C)C)OCC (centres undefined)
- IC50 (CCRF-CEM): > 200 µg/mL
- Macrophage cytotoxicity (Mus musculus [1]): 0%
- inhibition in vivo at 17 mg/kg (X5563 [8]): 17%
- Macrophage cytotoxicity (Mus musculus [3]): 0%
- Macrophage cytotoxicity (Mus musculus [4]): 0%
- inhibition in vivo at 35 mg/kg (X5563 [21]): 17%
- inhibition in vivo at 25 mg/kg (X5563 [22]): 16%
